Test results from ChEMBL document CHEMBL4425138, “Probing Lipophilic Adamantyl Group as the P1-Ligand for HIV-1 Protease Inhibitors: Design, Synthesis, Protein X-ray Structural Studies, and Biological Evaluation” (J Med Chem, 2016).
pIC50, pKi: −log10 of the molar value.

Experiments:
[1] = tested on: Human immunodeficiency virus; assay: Antiviral activity against HIV1 […] infected in human MT2 cells by MTT assay; type: functional, organism-based; conditions: Human immunodeficiency virus 1, MT2
Summary of the method: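 MT-2 human T-lymphoid cells infected with 100 TCID50 of HIV-1 LAI and cultured with each inhibitor. IC50 read by MTT assay. Run in triplicate. Values are means (±1 SD) from two independent experiments.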

Protease = Protease (Human immunodeficiency virus 1, UniProt Q9YQ12); assay: Inhibition of HIV1 protease using Abz-NleF*-6 as substrate preincubated for 5 to 10 mins followed by substrate addition measured after 1 hr by fluorometric assay
Sequence of Protease (Q9YQ12 whole entry): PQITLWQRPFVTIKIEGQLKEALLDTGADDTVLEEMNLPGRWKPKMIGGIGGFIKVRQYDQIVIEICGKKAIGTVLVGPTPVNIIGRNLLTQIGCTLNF

[2] = tested on: Human immunodeficiency virus 1; assay: Antiviral activity against multi-drug resistant HIV1C harboring protease L10I/I15V/K20R/L24I/M36I/M46L/I54V/I62V/L63P/K70Q/V82A/L89M mutant infected in human MT4 cells by p24 assay; type: functional, organism-based; conditions: Human immunodeficiency virus 1, C
Summary of the method: (§1)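 MT-4 cells (1×10^4) infected with 50 TCID50 of virus and cultured across a range of compound concentrations. Virus was wild-type HIV-1 NL4-3 or a multidrug-resistant variant (HIV-1B, HIV-1C, or DRV-resistant P20). IC50 from p24 assay. Run in triplicate. Values are means (±1 SD) from two independent experiments.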

[3] = tested on: Human immunodeficiency virus 1; assay: Antiviral activity against darunavir resistant HIV1 harboring protease L10I/I15V/K20R/L24I/V32I/M36I/M46L/L63P/A71T/V82A/L89M mutant at 20 passages infected in human MT4 cells by p24 assay; type: functional, organism-based; conditions: Human immunodeficiency virus 1, MT4; summary of the method: as §1
[4] = tested on: Human immunodeficiency virus 1; assay: Antiviral activity against multi-drug resistant HIV1B harboring protease L10I/L33I/M36I/M46I/F53L/K55R/I62V/L63P/A71V/G73S/V82A/L90M/I93L mutant infected in human MT4 cells by p24 assay; type: functional, organism-based; conditions: Human immunodeficiency virus 1, B; summary of the method: as §1
[5] = tested on: Human immunodeficiency virus 1; assay: Antiviral activity against wild type HIV1 NL4-3 infected in human MT4 cells by p24 assay; type: functional, organism-based; conditions: Human immunodeficiency virus 1, NL4-3, MT4
Summary of the method: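 MT-4 cells (1×10^4) infected with 50 TCID50 of virus and cultured across a range of compound concentrations. IC50 from p24 assay. Run in triplicate. Values are means (±1 SD) from two independent experiments.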

Structure (SMILES)	pIC50 [1]	pKi (Protease)	pIC50 [2]	pIC50 [3]	pIC50 [4]	pIC50 [5]
COc1ccc(S(=O)(=O)N(CC(C)C)C[C@@H](O)[C@H](CC23CC4CC(CC(C4)C2)C3)NC(=O)O[C@@H]2CO[C@@H]3OCCC[C@@H]32)cc1	< 6.00	7.62				
COc1ccc(S(=O)(=O)N(CC(C)C)C[C@@H](O)[C@H](CC23CC4CC(CC(C4)C2)C3)NC(=O)O[C@H]2CO[C@H]3OCCC[C@H]32)cc1	6.34	8.72				
CC(C)CN(C[C@@H](O)[C@H](CC12CC3CC(CC(C3)C1)C2)NC(=O)O[C@H]1CCOC1)S(=O)(=O)c1ccc(N)cc1	6.24	8.47				
COc1ccc(S(=O)(=O)N(CC(C)C)C[C@@H](O)[C@H](CC23CC4CC(CC(C4)C2)C3)NC(=O)O[C@H]2CO[C@H]3OCC[C@H]32)cc1	7.49	9.32	6.44	< 6.00	< 6.00	7.82
CC(C)CN(C[C@@H](O)[C@H](CC12CC3CC(CC(C3)C1)C2)NC(=O)O[C@H]1CO[C@H]2OCC[C@H]21)S(=O)(=O)c1ccc(N)cc1	7.22	9.14				
COc1ccc(S(=O)(=O)N(Cc2ccccc2)C[C@@H](O)[C@H](CC23CC4CC(CC(C4)C2)C3)NC(=O)O[C@H]2CO[C@H]3OCC[C@H]32)cc1	6.51	8.07				
COc1ccc(S(=O)(=O)N(C[C@@H](O)[C@H](CC23CC4CC(CC(C4)C2)C3)NC(=O)O[C@H]2CO[C@H]3OCC[C@H]32)c2ccccc2)cc1		8.96				
CC(C)CN(C[C@@H](O)[C@H](Cc1ccccc1)NC(=O)O[C@H]1CO[C@H]2OCC[C@H]21)S(=O)(=O)c1ccc(N)cc1			7.52	7.06	7.37	
COc1ccc(S(=O)(=O)N(CC(C)C)C[C@@H](O)[C@H](CC23CC4CC(CC(C4)C2)C3)NC(=O)O[C@@H]2CO[C@@H]3OCC[C@@H]32)cc1		9.00				
CC(C)CN(C[C@@H](O)[C@H](Cc1ccccc1)NC(=O)O[C@H]1CCOC1)S(=O)(=O)c1ccc(N)cc1			6.37	< 6.00	6.07	7.77
COc1ccc(S(=O)(=O)N(CC(C)C)C[C@@H](O)[C@H](CC23CC4CC(CC(C4)C2)C3)NC(=O)O[C@@H]2CCOC2)cc1		8.55				
COc1ccc(S(=O)(=O)N(CC(C)C)C[C@@H](O)[C@H](CC23CC4CC(CC(C4)C2)C3)NC(=O)O[C@H]2CCOC2)cc1	7.41	9.27	< 6.00	< 6.00	< 6.00	6.34
